# Results: ChEMBL document CHEMBL4513216, “Probing the Open Global Health Chemical Diversity Library for Multistage-Active Starting Points for Next-Generation Antimalarials” (ACS Infect Dis, 2020)
# Assay: Toxicity liver stage against HepG2, at 10uM
# Assay type: cell-based
# Set-up: test concentration 10 uM, cell line HepG2-A16-CD81EGFP
# Conditions: human, HepG2-A16-CD81EGFP cells; read-out: INHIBITION
# Method in brief: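 Uninfected HepG2-A16-CD81EGFP cells, 3 × 10^3 per well, 1536-well, plated on prespotted compound at 10 μM final, parasite-free screening media added to match infected plates; puromycin 10 μM positive, DMSO 0.5% negative; run in parallel with 48 h PbLuc assay at 37 °C, 5% CO2; viability by CellTiter-Glo luminescence, normalized to controls.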
row,Compound,cytotoxicity at 10 µM [%]
1,Cc1csc(NCC(=O)c2c[nH]c3ccccc23)n1,22.4
2,CS(=O)(=O)NCC1CCCCN1C(=O)c1csc(-c2ccsc2)n1 (stereo unspecified),-5.89
3,COc1cccc(-c2nc(C)c(C(=O)N[C@@H](CC(C)C)C(=O)O)s2)c1,4.21
4,O=C(NCC1CCCO1)c1cc(-c2ccc3c(c2)CCO3)n[nH]1 (stereo unspecified),-8.13
5,CCc1c(C)nc(-n2nc(-c3cccs3)cc2N)[nH]c1=O,-4.47
6,CN(C)C(CNC(=O)NCCOc1ccccc1)c1ccco1 (stereo unspecified),-6.2
7,CC(=O)OC1CN(c2nc3c(C(F)(F)F)cccc3s2)C1,-5.17
8,CN1CCN(C(=O)c2n[nH]c3c2CN(Cc2nccs2)CC3)CC1,-144
9,CC1CCc2nc(O)c(C(=O)NCc3ccccn3)cc2C1 (stereo unspecified),-2.99
10,CC1CCc2nc(O)c(C(=O)NCCc3cccs3)cc2C1 (stereo unspecified),0.106
11,O=c1c2cnc(N3CCCC3)nc2ccn1-c1cccc(F)c1,3.36
12,O=C(NCCCO)c1nc(-c2ccc3cc[nH]c3c2)no1,4.28
13,Cc1nc2c(Nc3ccc(C#N)cc3)nc(N)nc2n1C,1.88
14,COc1ccc(-c2cc(C3(O)CCCC3)on2)cc1,2.5
15,Cc1ccc(NC(=O)c2cccc(N(C)C)c2)nc1,8.77
16,CCOCCC(=O)NC(c1noc(C)n1)c1ccccc1F (stereo unspecified),0.101
17,CSCCC(=O)N1CCN(CC(C)(C)O)CC1,-5.85
18,CN1CCc2ccc(NCc3cccs3)cc2C1=O,-4.72
19,NC(=O)CSc1ccccc1NCc1nc(C2CC2)no1,1.12
20,COc1cc2c(nn1)CCN(Cc1nc(Cc3ccccc3)no1)C2,-2.09
21,CN(CCCNC(=O)c1cccc(OCC(N)=O)c1)CC(F)(F)F,-10.4
22,Cn1cc(N2CCCC(Nc3ccc4c(c3)NC(=O)CC4)C2=O)cn1 (stereo unspecified),-1.61
23,O=C(c1ccc(NCc2ccco2)nc1)N1CCc2ccccc21,-4.6

row,Compound,cytotoxicity at 10 µM [%]
1,CC(C)(C)n1ncc2c(=O)[nH]c(N3CCN(CCO)CC3)nc21,-13.3
2,CC(C)C(O)CNC(=O)Nc1cccc(-c2nccs2)c1 (stereo unspecified),-5.5
3,CCOCCOC(C)C(=O)Nc1ccc2[nH]c(C)cc2c1 (stereo unspecified),5.35
4,O=C(Nc1cnn(-c2ccccc2Cl)c1)N[C@@H]1C=C[C@H](CO)C1,0.836
5,Cn1c(C2CC2)nc2cc(NC(=O)C3(O)CCCC3)ccc21,2.84
6,NC(=O)CC1CCN(C(=O)c2csc(-c3ccccc3F)n2)CC1,-1.29
7,COCCN1CCN(CC(O)c2cc(OC)ccc2OC)CC1 (stereo unspecified),3
8,O=C(NCCSC1CCCC1)c1ccc(F)cc1F,-3.16
9,N#Cc1ccc(N2CCCC2Cn2cncn2)nc1 (stereo unspecified),6.05
10,CS(=O)(=O)NCCNC(=O)NC1(c2ccc(F)cc2)CCCC1,-1.44
11,Cc1ccccc1OCCSc1nnc(CC2CCS(=O)(=O)C2)n1C (stereo unspecified),1.27
12,CC1CCN(C(=O)Cn2cc(I)cn2)CC1,2.19
13,CCN1CCC(NC(=O)Cn2cc(C)c3ccccc32)CC1,-1.74
14,Cc1cn(CC(=O)NC2CCC3(CC2)OCCO3)c2ccccc12,-1.21
15,CN(Cc1ccc(Cl)s1)C(=O)c1ccccc1OCC(N)=O,-9.2
16,COC(=O)c1ccc(N2CCC(C(O)c3ccccc3)CC2)nn1 (stereo unspecified),1.68
17,Cn1cccc(NC(=O)COc2ccc(Br)cc2)c1=O,8.35
18,CC(C)C(=O)NCCCNC(=O)Nc1cc(-c2ccccc2)ns1,20.3
19,CCC(C)(C)C(=O)N1CCN(C2=NCC(C)S2)CC1 (stereo unspecified),-144
20,CC(C)C(C)N(C(=O)c1cc2c([nH]c1=O)CCCC2=O)C1CC1 (stereo unspecified),-3.45
21,CC(=O)N(C)CCc1nc(-c2cc(C(N)=O)co2)cs1,-4.99
22,Cc1ccc(OCC(O)COC2CCOCC2)c(Br)c1 (stereo unspecified),-4.66
23,Cc1ccc(-c2nn3c(nc2=O)-c2ccccc2NC3C(=O)O)cc1C (stereo unspecified),19.3

row,Compound,cytotoxicity at 10 µM [%]
1,O=C(N1CCC(O)(C(F)(F)F)C1)C1(c2cccc(Cl)c2)CC1 (stereo unspecified),-2.72
2,CC(Cn1cccn1)NCc1csc(-c2ccccc2)n1 (stereo unspecified),-13.4
3,Cc1ccsc1[C@@H]1CCN(C(=O)CCCn2cncn2)C[C@H]1O,-6.91
4,CCc1nc(N2CCC3(CC2)CC(=O)N(Cc2ccc(Cl)cc2)C3)no1,4.48
5,Cc1nccc(-c2ccccc2)c1C(=O)N1CC[C@](C)(O)C(C)(C)C1,-3.45
6,CC(C)c1nnc(N2C[C@@H](CN(C)CCO)[C@@H](CO)C2)s1,-2.48
7,Cc1nn2cc(CCNC(=O)c3cc(C(C)C)no3)nc2s1,-4.8
8,CCCc1nnc(N(C)CC2CCN(CC(C)C)CC2)o1,6.05
9,Cc1ncsc1CCC(=O)N1CCN(CCn2cncn2)CC1,3.21
10,CN(C)C1CCN(C(=O)c2cccc(S(=O)(=O)NCC3(C)COC3)c2)C1 (stereo unspecified),-9.22
11,Cc1ccsc1CCNC(C)C(=O)NC1CCCC1 (stereo unspecified),-4.44
12,O=C1CCCN1CCc1noc(-c2ccsc2)n1,8.35
13,CN1CSC[C@H]1C(=O)N1CCN(Cc2cccc(F)c2)CC1,-6.92
14,COCC[C@]1(O)CCN(C(=O)CCc2cnn(C)c2)C[C@H]1C,1.72
15,CC(C)CC(NC(=O)c1cc(-c2cccn2C)n[nH]1)c1ncnn1C (stereo unspecified),-3.08
16,CC(C)NC(=O)Nc1ccc(-c2nc3c([nH]2)CCNC3)cc1,-3.5
17,CC(C)NC(=O)CNC(C)COc1ccccc1 (stereo unspecified),-5.66
18,CCC(CNC(=O)c1cc(CC(C)C)nn1C)N(C)CC (stereo unspecified),-5.99
19,Cc1ccc(C)c2c1NC(=O)C2CC(=O)O (stereo unspecified),28.4
20,CSc1ccc(CN2CCn3nc(CNC(C)=O)cc3C2)cc1,17.4
21,COc1ccccc1[C@@H]1CN(CC2CCC2)C[C@H]1C(=O)O,-1.02
22,CSc1ccc2c(C)cc(N[C@@H](C)CO)nc2c1,-1.07
23,COCC1CCN(C(=O)c2cc(-c3ccco3)nc3c(Cl)cccc23)C1 (stereo unspecified),1.12

row,Compound,cytotoxicity at 10 µM [%]
1,CCn1c(Cn2ccnc2)nnc1C1CCN(Cc2ccc(C)o2)CC1,-2.28
2,CC(C)(O)CCc1cccc(C(=O)N2CCC3(CCO3)CC2)c1,-0.864
3,CNCc1n[nH]c(=O)n1-c1ccccc1Oc1ccccc1,-4.88
4,CC(=O)c1ccc(F)cc1-c1cc(NCCO)nc2[nH]ccc12,-5.72
5,CN(Cc1n[nH]c2c1CCCCC2)C(=O)c1cc(-c2cccn2C)n[nH]1,3.02
6,O=C(Cc1ccc(CO)cc1)N1CCN(CC2CC2)[C@@H]2CS(=O)(=O)C[C@@H]21,-14.2
7,Nc1nc2c(c(NCc3nc(-c4ccncc4)n[nH]3)n1)CCCC2,-0.0554
8,CCN(C)CC(C)Cn1cnc(-c2ccccc2)c1-c1cncn1CC (stereo unspecified),1.33
9,O=C(O)[C@@H]1CN(C(=O)CSCC2CC2)C[C@H]1c1ccccn1,5.35
10,CCn1c(N)nc2cc(C(=O)N3CCN(c4ccncc4)CC3)cnc21,-8.3
11,CCn1c(C)nnc1SCCNC(=O)CC1CCc2ccccc21 (stereo unspecified),-1.26
12,CN(c1ccc(-c2nc(C3CC3)no2)cn1)C1CCOCC1,-10.8
13,O=c1c2cccc(C(F)(F)F)c2ncn1CCN1CCNCC1,-3.21
14,Cc1ccc(CSc2nc(N)cc(NCC(=O)N3CCNCC3)n2)cc1,-4.62
15,CC(C)Cn1cncc1-c1nc2c([nH]1)CC(C)(C)CNC2=O,-1.41
16,COCCN1CC2(CCCN(c3ncnc4[nH]cnc34)C2)CCC1=O (stereo unspecified),-3.68
17,CNc1ncc(CN(C)Cc2cc3n(n2)CCNC3)cn1,-5.71
18,COc1cccc2c(=O)n(CCN3CCNCC3)cnc12,0.623
19,Cc1ccc2nc(-c3nc4c([nH]3)CCCNC4=O)cn2c1,4.42
20,O=C1N(C2CCCCC2)CCCC12CCN(S(=O)(=O)c1cccnc1)C2 (stereo unspecified),6
21,COc1c(C2CCCN2C(=O)CCNc2ncccn2)c(C)nn1C (stereo unspecified),-5.1
22,CCOCCCn1c(NC(=O)c2cnc(C)cn2)nc2ccccc21,-18.7
23,c1ccc2oc(CN3CCCC3c3noc(C4CC4)n3)nc2c1 (stereo unspecified),-4.04

row,Compound,cytotoxicity at 10 µM [%]
1,CN(C)CC1CN(Cc2nnc(C(C)(C)C)o2)CCO1 (stereo unspecified),-4.17
2,Cc1cnn(CC2CN(CC(=O)Nc3cc(C)no3)CCO2)c1 (stereo unspecified),-6.13
3,Cn1cc(-c2nc(CN3CCCCC3Cn3cncn3)cs2)cn1 (stereo unspecified),-17.4
4,Cc1ccc(-c2ncc(C(=O)NCCNC(=O)C3CC3)s2)c(C)c1,-23.8
5,CCOc1ccc(C(=O)N2CCCC2c2c(C)nn(C)c2OC)cn1 (stereo unspecified),2.63
6,Cc1ccc(N2CCCC(NCc3c(C)noc3C)C2)nn1 (stereo unspecified),-5.88
7,O=C(c1cc(F)ccc1F)C1CCN(C(=O)c2ccco2)CC1,3.15
8,Cc1nc(CN2CCCC(N(C)Cc3nc(CC(C)C)no3)C2)no1 (stereo unspecified),5.35
9,O=C(c1ccccn1)N1CCOC2(COCCN(Cc3cc[nH]n3)C2)C1 (stereo unspecified),0.0227
10,Cc1nc(COC[C@@H]2CC[C@H]3[C@H](CCN3c3ccccn3)O2)cs1,4.06
11,CC1c2ncc(CNC(=O)C3CC3)n2CCN1Cc1ccccn1 (stereo unspecified),8.18
12,CCN1CC[C@@]2(C(=O)N(C)C)CCN(S(=O)(=O)c3ccccc3)CC[C@@H]12,1.26
13,Cc1cccc(CN2CCc3ncnc(N4CCN(C)CC4)c3CC2)n1,-145
14,COCc1nn(CC2CC2)c2c1CN(Cc1cncn1C)CC2,3.94
15,COc1cccc(C=CCCN2CCN(S(C)(=O)=O)CC2)c1,-1.62
16,CC(=O)c1ccc(C(=O)N2C[C@H]3CC[C@@H](C2)N(CC2CCC2)C3)s1,-5.79
17,CN1C(=O)[C@@H]2CC[C@H]1CN(C(=O)c1nnc3n1CCCCC3)C2,-6.34
18,CN(C)C(c1ccccn1)C1CCC(CNC(=O)C2CC2)CC1 (stereo unspecified),6.6
19,COCCN1C(=O)[C@@H]2CC[C@H]1CN(C(=O)COc1ccc(F)c(Cl)c1)C2,-0.447
